Screening results as filed in PubChem.
MrgX1 agonist = activates human MrgX1 receptor signaling. Q96LB2. MrgX1-HEK293 cells, Fluo-4 calcium fluorescence, agonist mode; stronger effect = higher value. B-score at 10 µM. 310,000 tested, 0.44% active. AID 588627;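 active = calcium response B-score plate-corrected fluorescence ratio at least 3 library SD, with starting fluorescence B-score inside 5 SD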
Target sequence (Q96LB2 whole entry, looked up): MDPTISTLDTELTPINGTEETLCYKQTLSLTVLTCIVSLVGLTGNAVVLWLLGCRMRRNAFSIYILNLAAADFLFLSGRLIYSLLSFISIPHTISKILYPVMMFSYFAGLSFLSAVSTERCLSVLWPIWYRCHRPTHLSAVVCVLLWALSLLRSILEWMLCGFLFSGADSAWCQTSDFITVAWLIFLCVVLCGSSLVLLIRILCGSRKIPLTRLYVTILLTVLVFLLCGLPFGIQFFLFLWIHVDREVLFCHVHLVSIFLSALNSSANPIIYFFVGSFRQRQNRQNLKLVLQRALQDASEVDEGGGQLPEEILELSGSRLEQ
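Assay system: stable human MrgX1 HEK293 cell line. Quantity: 15,000 cells per well. Schedule: cells plated overnight, dye loaded 0.5 h 37 °C, 0.5 h room temperature. Detection: Fluo-4 NW calcium-flux fluorescence, kinetic read. Read-out basis: peak-minus-minimum fluorescence over baseline, converted to B scores. Control set: positive and negative control wells on each plate.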
MrgX1 antagonist = antagonists of human MrgX1 receptor. Q96LB2. MRGX1-HEK293 calcium flux, Fluo-4, BAM8-22 antagonism; stronger effect = lower value. B-score at 10 µM. 310,000 tested, 1.3% active;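 active = calcium-response B-score plate-corrected more than 3 library SD below zero, starting fluorescence within 5 deviations, no agonist response on first addition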;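 also: peak minus trough fluorescence over baseline after final BAM8-22 challenge near maximal dose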
RGS4 inh = human RGS4 inhibition; P49798; HEK293 M3R/RGS4 inducible, Fluo-4 calcium flux; stronger effect = higher value; triggered by carbachol at its EC20; B-score at 10 µM; 310,000 tested, 0.45% active;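 active = B-score, a plate-corrected calcium signal, over three deviations above library mean, with baseline fluorescence within five deviations of library mean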;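 also: RGS4 expression induced by doxycycline in cells with stable M3 receptor; B-score is computed from the integrated fluorescence ratio over baseline after carbachol; higher B-score means a larger calcium signal and so more RGS4 inhibition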
Target sequence (P49798 whole entry, looked up): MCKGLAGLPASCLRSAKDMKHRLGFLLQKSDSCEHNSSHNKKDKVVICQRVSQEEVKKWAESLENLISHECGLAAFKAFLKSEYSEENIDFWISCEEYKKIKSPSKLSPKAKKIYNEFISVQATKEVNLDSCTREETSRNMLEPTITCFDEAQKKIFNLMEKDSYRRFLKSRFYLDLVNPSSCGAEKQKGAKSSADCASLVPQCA
RGS4 act = potentiators or activators of RGS4. HEK293 M3R/inducible RGS4, carbachol calcium flux Fluo4; stronger effect = lower value. B-score at 10 µM. 310,000 tested, 0.92% active;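 active = B-score of the integrated calcium signal more than 4 SD below the library mean, with starting fluorescence not abnormally high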;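 also: negative B-score means reduced calcium response which marks RGS4 activation or potentiation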
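Assay system: Inducible-RGS4 HEK293 cells carrying M3 receptor | Schedule: Compound preincubation 20 min at room temperature before agonist | Signal: Kinetic calcium fluorescence imaging with Fluo4-AM dye, 2 µM | Read-out basis: B score from integrated fluorescence ratio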
MrgX1 allo act = allosterically activates human MrgX1 receptor signaling | AID 588675 | MrgX1-HEK293, Fluo-4 calcium flux, FDSS; stronger effect = higher value | Q96LB2 | B-score at 10 µM | 310,000 tested, 0.63% active;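 active = plate-corrected calcium response at least 3 library SD above typical, normal starting fluorescence, not activating the receptor alone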;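 also: compound read alongside a low EC10 to EC30 dose of BAM8-22 agonist; peak minus trough fluorescence over baseline measured at the second addition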
MrgX1 allo conf = reconfirmed allosteric activator of human MrgX1 receptor. shares compounds with MrgX1 allo act. MrgX1-HEK293, Fluo-4 calcium fluorescence, FDSS. activation (ratio percentage), % at 10 µM. 1,200 tested, 13% active;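 active = ratio at least 3 SD above the weak peptide control, stable starting fluorescence, no direct agonism earlier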;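 also: compound followed by low BAM8-22 agonist challenge near EC20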
MrgX1 antag conf = human MrgX1 receptor antagonism, re-confirmation screen | shares compounds with MrgX1 antagonist | MrgX1-HEK293, BAM8-22 calcium flux, Fluo-4; stronger effect = lower value | remaining BAM8-22 calcium response % of control (stronger effect = lower value), % at 10 µM | 2,300 tested, 19% active;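 active = remaining agonist calcium response no higher than 100% minus 3 SD of agonist-only control wells, with starting fluorescence near control levels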;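 also: agonist BAM8-22 given at a near maximal EC90 to ECmax level; peak minus minimum fluorescence divided by baseline after agonist addition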
HEK293 Ca flux = MrgX1 antagonist counter-screen hit in parental HEK293 cells; shares compounds with MrgX1 antagonist; Fluo-4 calcium fluorescence, FDSS; fluorescence ratio F(max-min)/F0 at 10 µM; 4,000 tested, 2% active;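 active = duplicate-averaged calcium fluorescence ratio at least three times the standard deviation of buffer wells, a nonspecific response in parental cells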
HEK293 Ca counter = counter-screen for MrgX1 allosteric activators: effect in parental HEK293 cells; shares compounds with MrgX1 antagonist; parental HEK293 calcium flux, Fluo-4 fluorescence ratio; stronger effect = higher value; fluorescence ratio F(max-min)/F0 at 10 µM; 4,000 tested, 0.4% active; AID 624114;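 active = calcium fluorescence ratio, averaged over duplicates, at least 3 SD of the buffer-well ratio, meaning a nonspecific response in receptor-free cells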;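 also: untransfected parental HEK293 lacking MrgX1 used as counterscreen for MrgX1 allosteric activators; fluorescence change taken during the second addition on a kinetic imager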
HEK293 Ca cntr2 = MrgX1 activator counter-screen hit in parental HEK293 cells; Fluo-4 calcium fluorescence (FDSS); stronger effect = higher value; 4,000 tested, 8.7% active; AID 624115; fluorescence ratio F(max-min)/F0 at 10 µM; shares compounds with MrgX1 antagonist;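 active = calcium fluorescence ratio at least three times the spread of buffer wells, meaning a non-specific response in parental cells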
* marks the source's active call; other numbers are inactive results. Most compounds without a hit are left out; they make up all but 3.5% or so of the library.

`Cc1nn2c(N3CCOCC3)cc(C(C)(C)C)nc2c1-c1ccc(Cl)cc1` gave RGS4 inh inactive and RGS4 act inactive.
Screening COC(=O)C1=C(C)OC(N)=C(C#N)C1c1cc2cccc(C)c2nc1Cl (stereo unspecified) returned MrgX1 agonist inactive, MrgX1 antagonist inactive, RGS4 inh inactive, RGS4 act inactive and MrgX1 allo act inactive.
`O=C(CN1C(=O)S/C(=C\c2ccccn2)C1=O)Nc1ccccc1` gave MrgX1 agonist inactive, MrgX1 antagonist inactive, RGS4 inh inactive, RGS4 act inactive and MrgX1 allo act inactive.
`O=C(OCCN1C(=O)c2ccccc2C1=O)c1cc(S(=O)(=O)N2CCOCC2)ccc1F` gave MrgX1 agonist inactive, MrgX1 antagonist inactive, RGS4 inh inactive, RGS4 act inactive, MrgX1 allo act 6.8*, MrgX1 allo conf inactive, HEK293 Ca flux inactive, HEK293 Ca counter inactive and HEK293 Ca cntr2 inactive.
Screening COc1ccc(S(=O)(=O)N2CCCC(C(=O)N3CCOCC3)C2)cc1OC (stereo unspecified) returned MrgX1 agonist inactive, MrgX1 antagonist inactive, RGS4 inh inactive, RGS4 act inactive and MrgX1 allo act inactive.
`CC(C)c1ccc(C(C)NC(=S)NC2CCCCC2)cc1` (stereo unspecified) gave MrgX1 agonist inactive, MrgX1 antagonist inactive, RGS4 inh inactive, RGS4 act inactive and MrgX1 allo act inactive.
Screening CSCCNC(=O)Nc1c(-c2c(Cl)cccc2Cl)noc1C returned MrgX1 agonist inactive, MrgX1 antagonist inactive, RGS4 inh inactive, RGS4 act inactive and MrgX1 allo act inactive.
`Cc1ccccc1C(=O)N/N=C/c1ccc([N+](=O)[O-])s1` gave MrgX1 agonist inactive, MrgX1 antagonist inactive, RGS4 inh inactive, RGS4 act inactive and MrgX1 allo act inactive.
`CCOC(=O)c1c(C)nc2ccccc2c1-c1ccccc1` gave MrgX1 agonist inactive, MrgX1 antagonist inactive, RGS4 inh inactive, RGS4 act inactive, MrgX1 allo act 7.6*, MrgX1 allo conf inactive, HEK293 Ca flux inactive, HEK293 Ca counter inactive and HEK293 Ca cntr2 inactive.
Cc1ccc(NC(=O)CSc2nnc(C3CC3)n2N)cc1S(=O)(=O)N1CCOCC1 was read as MrgX1 agonist inactive, MrgX1 antagonist inactive, RGS4 inh inactive, RGS4 act inactive, MrgX1 allo act 7.93*, MrgX1 allo conf inactive, HEK293 Ca flux inactive, HEK293 Ca counter inactive and HEK293 Ca cntr2 inactive.
For O=C(COc1ccccc1)N1c2ccccc2Sc2ccccc21 the results were MrgX1 agonist inactive, MrgX1 antagonist inactive, RGS4 inh inactive, RGS4 act inactive and MrgX1 allo act inactive.
For O=C(Nc1ccc(S(=O)(=O)N2CCOCC2)cc1)C1CC1 the results were MrgX1 agonist inactive, MrgX1 antagonist inactive, RGS4 inh inactive, RGS4 act inactive, MrgX1 allo act 15*, MrgX1 allo conf inactive, HEK293 Ca flux inactive, HEK293 Ca counter inactive and HEK293 Ca cntr2 inactive.
`CCC1Nc2ncnc(N3CCCCC3)c2N(Cc2ccccc2)C1=O` (stereo unspecified) gave MrgX1 agonist inactive, MrgX1 antagonist inactive, RGS4 inh inactive, RGS4 act inactive, MrgX1 allo act 7.54*, MrgX1 allo conf inactive, HEK293 Ca flux inactive, HEK293 Ca counter inactive and HEK293 Ca cntr2 inactive.
CCC(C(=O)NCc1ccco1)N(C(=O)CNS(=O)(=O)c1ccccc1)C1CCCCC1 (stereo unspecified) was read as MrgX1 agonist inactive, MrgX1 antagonist inactive, RGS4 inh inactive, RGS4 act inactive and MrgX1 allo act inactive.
C/C(=N\NC(=O)c1cc(-c2ccc(C)s2)[nH]n1)c1ccncc1 was read as MrgX1 agonist inactive, MrgX1 antagonist inactive, RGS4 inh inactive, RGS4 act inactive and MrgX1 allo act inactive.
`Cc1ccc(N(CC(=O)NC(C)C)C(=O)CCC(=O)Nc2nccs2)c(C)c1` gave MrgX1 agonist inactive, MrgX1 antagonist inactive, RGS4 inh inactive, RGS4 act inactive and MrgX1 allo act inactive.
For Cc1ccc(N2CC(C(=O)Nc3ccc(C)c(S(=O)(=O)N(C)C)c3)CC2=O)cc1 (stereo unspecified) the results were MrgX1 agonist inactive, MrgX1 antagonist inactive, RGS4 inh inactive, RGS4 act inactive, MrgX1 allo act 10.1*, MrgX1 allo conf inactive, HEK293 Ca flux inactive, HEK293 Ca counter inactive and HEK293 Ca cntr2 inactive.
Screening Cc1nonc1NC(=O)CSc1nc(C23CC4CC(CC(C4)C2)C3)nc2ccccc12 returned MrgX1 agonist inactive, MrgX1 antagonist inactive, RGS4 inh inactive, RGS4 act inactive and MrgX1 allo act inactive.
COc1ccc(/C=N/Nc2cc(C)nc3ccc(Br)cc23)cc1 was read as MrgX1 agonist inactive, MrgX1 antagonist inactive, RGS4 inh inactive, RGS4 act inactive and MrgX1 allo act inactive.
Screening Cn1c(=O)c2c(nc(N3CCCCCC3)n2Cc2cccc3ccccc23)n(C)c1=O returned MrgX1 agonist inactive, MrgX1 antagonist inactive, RGS4 inh inactive, RGS4 act inactive, MrgX1 allo act 7.47*, MrgX1 allo conf inactive, HEK293 Ca flux inactive, HEK293 Ca counter 51.2* and HEK293 Ca cntr2 inactive.
`CCOc1ccccc1Nc1ccnc2cc(Cl)ccc12` gave MrgX1 agonist inactive, MrgX1 antagonist inactive, RGS4 inh inactive, RGS4 act inactive, MrgX1 allo act 10.7*, MrgX1 allo conf inactive, HEK293 Ca flux inactive, HEK293 Ca counter inactive and HEK293 Ca cntr2 inactive.
